Experimental data from ChEMBL document CHEMBL1133101, “7-Methyl-6,7,8,9,14,15-hexahydro-5H-benz[d]indolo[2,3-g]azecine: a new heterocyclic system and a new lead compound for dopamine receptor antagonists” (J Med Chem, 2000).

Key:
[1] = target: Sulfonylurea receptors; K-ATP channels (Homo sapiens) (UniProt Q14654+O60706+Q09428+Q15842); test: Percent inhibition of glibenclamide binding to K+ channel; type: protein-complex assay; set-up: concentration or dose not given beside the values
Outline: (§1)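 Preliminary screen of receptors isolated from rat or pig tissues, run with minor changes to standard procedures. Each compound was tested at a single fixed concentration for each receptor. The read-out was the percent decrease in binding of the named radioligand.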

[2] = target: Angiotensin II receptor (Homo sapiens) (UniProt P30556+P50052); test: Percent decrease of Angiotensin II receptor binding; type: protein assay; set-up: concentration or dose not given beside the values; outline: as §1
[3] = target: T1, 5-hydroxytryptamine receptor 1A (Homo sapiens) (UniProt P08908); test: Percent decrease in 5-hydroxytryptamine 1A receptor binding using 8-OH-DPAT; set-up: concentration or dose not given beside the values; outline: as §1
T1 sequence (whole entry): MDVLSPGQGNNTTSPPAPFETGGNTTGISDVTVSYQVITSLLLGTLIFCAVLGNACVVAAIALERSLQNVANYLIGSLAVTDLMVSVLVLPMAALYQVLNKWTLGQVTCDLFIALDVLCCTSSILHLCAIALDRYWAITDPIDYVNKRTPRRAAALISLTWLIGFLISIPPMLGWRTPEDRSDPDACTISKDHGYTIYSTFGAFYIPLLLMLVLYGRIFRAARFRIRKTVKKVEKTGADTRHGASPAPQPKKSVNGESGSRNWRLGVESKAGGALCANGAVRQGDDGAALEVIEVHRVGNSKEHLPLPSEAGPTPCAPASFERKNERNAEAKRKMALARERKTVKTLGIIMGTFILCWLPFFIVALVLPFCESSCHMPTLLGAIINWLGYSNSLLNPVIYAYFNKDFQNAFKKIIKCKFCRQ

[4] = target: Glutamate [NMDA] receptor (Homo sapiens) (UniProt Q05586+Q12879+Q13224+O15399+O60391+Q14957+Q8TCU5); test: Percent decrease of N-methyl-D-aspartate glutamate receptor binding using MK-801; type: protein-complex assay; set-up: concentration or dose not given beside the values; outline: as §1
D(2) dopamine receptor = D(2) dopamine receptor (Rattus norvegicus, UniProt P61169); test: Binding affinity against Dopamine receptor D2 of rat striatal mambranes using [3H]spiperone
Outline: (§2)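 Rat striatal receptor preparations were used, with [3H]SCH23390 for D1, [3H]spiperone for D2 and [3H]RP62203 for 5-HT2. Ki ([…]) was derived from competitive displacement of the radioligand, with n = 3–7.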

[5] = Percent decrease in Dopamine receptor D2 binding using spiperone; set-up: scale not given: the % may be the effect or the level left
[6] = Percent decrease in Bradykinin receptor binding; set-up: concentration or dose not given beside the values; outline: as §1
[7] = Percent decrease of Endothelin receptor binding using [125I]sarafotoxin; set-up: concentration or dose not given beside the values
[8] = target: T2, Glutamate receptor ionotropic AMPA (Homo sapiens) (UniProt P48058+P42263+P42262+P42261); test: Percent decrease in Quisqualate receptor binding using AMPA; type: protein-complex assay; set-up: scale not given: the % may be the effect or the level left; outline: as §1
[9] = target: D(1A) dopamine receptor (Rattus norvegicus) (UniProt P18901); test: Percent decrease in Dopamine receptor D1 binding using SCH-23390; set-up: scale not given: the % may be the effect or the level left
Chain of D(1A) dopamine receptor (Rattus norvegicus) (P18901 whole entry, looked up): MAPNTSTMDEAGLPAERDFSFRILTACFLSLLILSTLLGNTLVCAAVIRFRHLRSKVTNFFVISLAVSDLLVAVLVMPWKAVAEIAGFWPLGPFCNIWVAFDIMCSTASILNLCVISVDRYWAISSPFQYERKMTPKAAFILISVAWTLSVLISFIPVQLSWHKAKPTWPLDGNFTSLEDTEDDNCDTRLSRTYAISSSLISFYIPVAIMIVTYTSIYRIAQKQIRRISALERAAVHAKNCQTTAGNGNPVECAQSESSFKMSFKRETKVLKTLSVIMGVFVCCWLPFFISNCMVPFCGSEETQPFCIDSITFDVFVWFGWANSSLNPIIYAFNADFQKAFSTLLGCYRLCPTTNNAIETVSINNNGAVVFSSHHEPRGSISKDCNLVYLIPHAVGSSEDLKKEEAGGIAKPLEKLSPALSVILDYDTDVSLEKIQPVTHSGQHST

[10] = target: Sodium-dependent serotonin transporter (Homo sapiens) (UniProt P31645); test: % Decrease of 5-HT carrier-receptor -bound radioactivity using paroxetine as a radioligand.; set-up: concentration or dose not given beside the values; outline: as §1
Chain of Sodium-dependent serotonin transporter (Homo sapiens) (P31645 whole entry, looked up): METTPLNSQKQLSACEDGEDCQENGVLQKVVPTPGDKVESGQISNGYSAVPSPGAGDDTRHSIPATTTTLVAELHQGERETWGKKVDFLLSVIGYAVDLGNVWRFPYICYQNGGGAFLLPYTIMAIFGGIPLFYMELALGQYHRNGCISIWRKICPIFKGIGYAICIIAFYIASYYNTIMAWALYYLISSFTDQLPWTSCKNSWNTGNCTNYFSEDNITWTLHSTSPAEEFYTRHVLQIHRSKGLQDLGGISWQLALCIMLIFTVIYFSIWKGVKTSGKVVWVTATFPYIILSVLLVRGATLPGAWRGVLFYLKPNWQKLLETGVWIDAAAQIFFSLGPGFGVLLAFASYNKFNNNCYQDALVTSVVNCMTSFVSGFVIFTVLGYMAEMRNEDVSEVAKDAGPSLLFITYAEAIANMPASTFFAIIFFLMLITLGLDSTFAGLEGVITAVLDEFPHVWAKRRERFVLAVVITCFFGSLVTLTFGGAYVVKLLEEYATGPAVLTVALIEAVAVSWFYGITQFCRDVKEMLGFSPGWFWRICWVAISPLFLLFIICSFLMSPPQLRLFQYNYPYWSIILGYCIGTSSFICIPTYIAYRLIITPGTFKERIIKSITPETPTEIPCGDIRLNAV

D(1A) dopamine receptor = D(1A) dopamine receptor (Rattus norvegicus, UniProt P18901); test: Binding affinity against Dopamine receptor D1 of rat striatal receptor using [3H]SCH-23390; outline: as §2
Chain of D(1A) dopamine receptor (P18901 whole entry): as the sequence (P18901 whole entry, looked up) above

[11] = % Decrease of Phorbol Diester Receptor -bound radioactivity using PDBU as a radioligand.; set-up: scale not given: the % may be the effect or the level left; outline: as §1
[12] = target: T3, Muscarinic acetylcholine receptor M1 (Homo sapiens) (UniProt P11229); test: Percent decrease of Muscarinic acetylcholine receptor M1 binding using pirenzepine; set-up: scale not given: the % may be the effect or the level left; outline: as §1
T3 sequence (whole entry): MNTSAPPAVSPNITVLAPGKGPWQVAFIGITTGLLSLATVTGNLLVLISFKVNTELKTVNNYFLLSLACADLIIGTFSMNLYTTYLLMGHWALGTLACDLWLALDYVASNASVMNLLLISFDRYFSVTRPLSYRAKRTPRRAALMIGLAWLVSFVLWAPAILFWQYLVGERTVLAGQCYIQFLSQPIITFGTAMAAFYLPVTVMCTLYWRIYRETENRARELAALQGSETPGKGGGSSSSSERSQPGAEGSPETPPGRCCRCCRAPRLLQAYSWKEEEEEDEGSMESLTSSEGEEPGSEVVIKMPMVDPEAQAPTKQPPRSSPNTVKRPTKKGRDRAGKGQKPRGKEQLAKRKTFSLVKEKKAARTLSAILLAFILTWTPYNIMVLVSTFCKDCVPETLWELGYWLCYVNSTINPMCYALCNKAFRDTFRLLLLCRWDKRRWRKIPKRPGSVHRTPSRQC

[13] = target: Neuronal acetylcholine receptor (Rattus norvegicus) (UniProt P04757+P09483+P12389+P12390+P12392+P43144+Q9JLB5+P12391+P43143+P20420+Q05941); test: % Decrease of Nicotinic acetylcholine receptor-bound radioactivity using cytisine as a radioligand.; type: protein-complex assay; set-up: scale not given: the % may be the effect or the level left; outline: as §1
[14] = % Decrease of adenosine carrier-receptor -bound radioactivity using NBTI as a radioligand.; set-up: concentration or dose not given beside the values; outline: as §1
[15] = target: T4, Adenosine receptor A1 (Homo sapiens) (UniProt P30542); test: Percent decrease in Adenosine A1 receptor binding using CPDPX; set-up: scale not given: the % may be the effect or the level left
T4 sequence (whole entry): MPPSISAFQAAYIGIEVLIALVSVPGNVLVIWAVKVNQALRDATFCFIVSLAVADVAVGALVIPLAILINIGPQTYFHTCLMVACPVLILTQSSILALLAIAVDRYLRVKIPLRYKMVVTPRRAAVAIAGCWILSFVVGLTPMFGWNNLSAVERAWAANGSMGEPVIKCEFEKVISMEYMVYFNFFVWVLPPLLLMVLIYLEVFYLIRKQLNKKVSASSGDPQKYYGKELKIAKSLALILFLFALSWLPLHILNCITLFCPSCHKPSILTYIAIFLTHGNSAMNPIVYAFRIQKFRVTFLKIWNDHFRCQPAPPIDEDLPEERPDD

[16] = target: Serotonin 2 (5-HT2) receptor (Homo sapiens) (UniProt P41595+P28223+P28335); test: (§3) Percent decrease in 5-hydroxytryptamine 2 receptor binding using ketanserin; type: protein assay; set-up: scale not given: the % may be the effect or the level left; outline: as §1
[17] = target: GABA-A receptor; anion channel (Homo sapiens) (UniProt P14867+P47870+P18507+P28472+P48169+Q99928+Q9UN88+P34903+O00591+O14764+Q8N1C3+P18505+P78334+P47869+P31644+Q16445); test: Displacement of muscimol from GABA-A receptor; type: protein-complex assay; outline: as §1
[18] = target: Serotonin 2 (5-HT2) receptor (Rattus norvegicus, UniProt P30994+P08909+P14842); test: Binding affinity against 5-hydroxytryptamine 2 receptor in rat striatum using [3H]-RP62203; type: tissue-based
[19] = target: T2, Glutamate receptor ionotropic AMPA (Homo sapiens); test: Percent decrease of Quisqualate receptor binding using AMPA; type: protein-complex assay; set-up: scale not given: the % may be the effect or the level left; outline: as §1
[20] = target: Serotonin 2 (5-HT2) receptor (Rattus norvegicus) (UniProt P30994+P08909+P14842); test: as §3; type: protein assay; set-up: scale not given: the % may be the effect or the level left; outline: as §1
[21] = target: D(2) dopamine receptor (Rattus norvegicus) (UniProt P61169); test: Percent decrease in Dopamine receptor D2 binding using spiperone; set-up: scale not given: the % may be the effect or the level left; outline: as §1
[22] = target: Adrenergic receptor alpha-1 (Homo sapiens) (UniProt P35348+P25100+P35368); test: Percent decrease in Alpha-1 adrenergic receptor binding using prazosin; type: protein assay; outline: as §1
[23] = target: T4, Adenosine receptor A1 (Homo sapiens); test: Percent decrease in adenosine-A1-receptor binding using CPDPX; set-up: scale not given: the % may be the effect or the level left; outline: as §1

Chain of Sulfonylurea receptors; K-ATP channels (Homo sapiens) (O60706 whole entry, looked up): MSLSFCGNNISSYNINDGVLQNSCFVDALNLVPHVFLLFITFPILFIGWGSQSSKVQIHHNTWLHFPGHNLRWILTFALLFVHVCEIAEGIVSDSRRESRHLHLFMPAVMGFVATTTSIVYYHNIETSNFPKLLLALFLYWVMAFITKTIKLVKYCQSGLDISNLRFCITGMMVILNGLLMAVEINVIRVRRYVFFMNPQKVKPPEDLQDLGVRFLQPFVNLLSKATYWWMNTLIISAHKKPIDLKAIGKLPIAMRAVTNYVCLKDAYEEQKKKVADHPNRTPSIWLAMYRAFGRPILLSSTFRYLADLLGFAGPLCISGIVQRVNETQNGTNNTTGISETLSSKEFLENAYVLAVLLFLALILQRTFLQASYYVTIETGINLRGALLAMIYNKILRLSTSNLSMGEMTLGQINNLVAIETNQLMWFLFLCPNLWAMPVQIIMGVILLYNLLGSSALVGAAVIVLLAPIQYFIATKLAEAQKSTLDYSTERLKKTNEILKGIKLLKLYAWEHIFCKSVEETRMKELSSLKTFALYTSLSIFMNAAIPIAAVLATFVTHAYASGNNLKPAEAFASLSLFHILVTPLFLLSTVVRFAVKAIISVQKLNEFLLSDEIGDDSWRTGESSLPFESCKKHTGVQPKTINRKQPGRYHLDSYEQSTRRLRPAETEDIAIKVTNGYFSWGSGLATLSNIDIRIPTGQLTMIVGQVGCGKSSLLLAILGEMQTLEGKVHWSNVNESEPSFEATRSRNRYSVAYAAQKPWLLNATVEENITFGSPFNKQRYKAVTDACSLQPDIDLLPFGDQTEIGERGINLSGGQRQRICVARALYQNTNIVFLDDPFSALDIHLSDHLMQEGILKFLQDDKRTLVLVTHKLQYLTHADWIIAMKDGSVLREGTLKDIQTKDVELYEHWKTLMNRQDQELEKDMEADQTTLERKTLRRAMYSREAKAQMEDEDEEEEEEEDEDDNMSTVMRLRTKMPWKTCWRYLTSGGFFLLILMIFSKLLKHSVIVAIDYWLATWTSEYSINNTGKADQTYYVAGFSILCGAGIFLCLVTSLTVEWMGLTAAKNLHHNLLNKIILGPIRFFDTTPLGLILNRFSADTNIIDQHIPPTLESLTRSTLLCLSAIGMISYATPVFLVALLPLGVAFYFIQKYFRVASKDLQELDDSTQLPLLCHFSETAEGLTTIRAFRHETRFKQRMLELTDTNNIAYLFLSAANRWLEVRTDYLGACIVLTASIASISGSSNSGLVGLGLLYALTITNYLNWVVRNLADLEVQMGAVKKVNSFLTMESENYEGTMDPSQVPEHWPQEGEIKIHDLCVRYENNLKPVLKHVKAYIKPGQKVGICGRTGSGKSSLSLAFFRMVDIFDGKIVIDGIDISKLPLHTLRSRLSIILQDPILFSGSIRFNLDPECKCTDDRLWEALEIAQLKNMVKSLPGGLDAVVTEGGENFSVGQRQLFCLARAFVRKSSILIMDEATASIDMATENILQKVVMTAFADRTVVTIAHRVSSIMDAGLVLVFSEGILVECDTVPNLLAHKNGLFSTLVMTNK
Chain of Sulfonylurea receptors; K-ATP channels (Homo sapiens) (Q09428 whole entry, looked up): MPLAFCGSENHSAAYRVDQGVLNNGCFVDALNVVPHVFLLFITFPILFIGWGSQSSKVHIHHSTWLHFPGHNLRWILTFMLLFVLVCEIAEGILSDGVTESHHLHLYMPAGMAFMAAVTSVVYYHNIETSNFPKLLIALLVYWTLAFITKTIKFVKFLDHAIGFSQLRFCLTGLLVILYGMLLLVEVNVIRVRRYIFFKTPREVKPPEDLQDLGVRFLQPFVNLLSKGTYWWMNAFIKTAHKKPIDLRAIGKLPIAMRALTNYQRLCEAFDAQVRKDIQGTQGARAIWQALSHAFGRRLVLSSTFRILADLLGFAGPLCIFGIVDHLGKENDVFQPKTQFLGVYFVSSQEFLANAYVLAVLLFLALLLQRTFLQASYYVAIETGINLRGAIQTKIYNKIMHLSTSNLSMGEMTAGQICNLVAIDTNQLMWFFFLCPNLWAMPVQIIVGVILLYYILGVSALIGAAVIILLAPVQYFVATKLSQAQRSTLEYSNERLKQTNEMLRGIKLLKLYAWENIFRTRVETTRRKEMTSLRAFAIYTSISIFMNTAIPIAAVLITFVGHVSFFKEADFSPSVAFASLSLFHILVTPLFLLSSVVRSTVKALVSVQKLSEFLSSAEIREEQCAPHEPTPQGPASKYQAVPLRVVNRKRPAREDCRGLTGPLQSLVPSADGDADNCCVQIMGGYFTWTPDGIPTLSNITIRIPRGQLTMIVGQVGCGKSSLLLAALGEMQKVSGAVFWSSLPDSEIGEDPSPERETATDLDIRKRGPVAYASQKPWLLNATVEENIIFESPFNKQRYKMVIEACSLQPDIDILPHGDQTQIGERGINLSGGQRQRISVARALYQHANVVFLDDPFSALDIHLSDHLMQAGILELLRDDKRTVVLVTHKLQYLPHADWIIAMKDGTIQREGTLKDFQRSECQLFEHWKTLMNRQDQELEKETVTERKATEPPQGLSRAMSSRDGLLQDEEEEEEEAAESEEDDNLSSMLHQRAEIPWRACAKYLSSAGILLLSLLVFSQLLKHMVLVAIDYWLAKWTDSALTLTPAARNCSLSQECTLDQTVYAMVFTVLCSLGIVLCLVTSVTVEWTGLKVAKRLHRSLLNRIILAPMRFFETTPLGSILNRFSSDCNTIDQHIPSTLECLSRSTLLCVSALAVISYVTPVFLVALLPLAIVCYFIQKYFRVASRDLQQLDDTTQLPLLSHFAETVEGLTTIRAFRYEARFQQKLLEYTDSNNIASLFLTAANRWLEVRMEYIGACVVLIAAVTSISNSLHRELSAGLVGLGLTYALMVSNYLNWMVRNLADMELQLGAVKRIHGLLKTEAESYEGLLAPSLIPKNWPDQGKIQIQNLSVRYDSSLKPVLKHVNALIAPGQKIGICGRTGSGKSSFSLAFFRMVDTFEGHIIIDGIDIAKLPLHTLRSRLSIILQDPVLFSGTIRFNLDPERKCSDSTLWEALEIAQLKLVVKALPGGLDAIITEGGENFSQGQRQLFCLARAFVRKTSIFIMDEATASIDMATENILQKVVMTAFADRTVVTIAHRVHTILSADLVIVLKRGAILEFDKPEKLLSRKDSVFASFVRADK
Chain of Sulfonylurea receptors; K-ATP channels (Homo sapiens) (Q14654 whole entry, looked up): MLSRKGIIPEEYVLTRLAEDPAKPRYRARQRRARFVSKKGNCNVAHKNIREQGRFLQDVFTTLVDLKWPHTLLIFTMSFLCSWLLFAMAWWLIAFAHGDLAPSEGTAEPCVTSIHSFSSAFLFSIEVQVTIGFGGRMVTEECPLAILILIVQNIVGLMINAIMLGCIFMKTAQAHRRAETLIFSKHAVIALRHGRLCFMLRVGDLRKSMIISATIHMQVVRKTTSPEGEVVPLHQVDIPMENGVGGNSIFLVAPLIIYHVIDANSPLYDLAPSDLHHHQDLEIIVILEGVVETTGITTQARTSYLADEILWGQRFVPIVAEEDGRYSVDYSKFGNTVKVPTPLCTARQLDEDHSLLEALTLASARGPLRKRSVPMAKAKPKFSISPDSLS
Chain of Sulfonylurea receptors; K-ATP channels (Homo sapiens) (Q15842 whole entry, looked up): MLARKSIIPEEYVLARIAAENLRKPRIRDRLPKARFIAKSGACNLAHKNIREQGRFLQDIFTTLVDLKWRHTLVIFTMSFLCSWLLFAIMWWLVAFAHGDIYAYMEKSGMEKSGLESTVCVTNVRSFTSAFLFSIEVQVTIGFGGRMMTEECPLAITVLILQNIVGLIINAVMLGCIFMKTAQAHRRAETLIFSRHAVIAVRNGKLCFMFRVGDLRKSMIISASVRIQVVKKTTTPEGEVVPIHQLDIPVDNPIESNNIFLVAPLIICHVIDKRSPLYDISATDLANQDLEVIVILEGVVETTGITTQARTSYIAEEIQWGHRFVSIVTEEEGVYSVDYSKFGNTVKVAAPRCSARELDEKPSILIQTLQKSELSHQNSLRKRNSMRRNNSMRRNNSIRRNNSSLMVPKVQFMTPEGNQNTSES

Compound	Activity [1]	Activity [2]	Activity [3]	Activity [4]	Ki (D(2) dopamine receptor)	Activity [5]	Activity [6]	Activity [7]	Activity [8]	Activity [9]	Activity [10]	Ki (D(1A) dopamine receptor)	Activity [11]	Activity [12]	Activity [13]	Activity [14]	Activity [15]	Activity [16]	Activity [17]	Ki [18]	further results
COc1cc2c(cc1OC)Cc1[nH]c3ccccc3c1CCN(C)CC2	1%	9%	-22%	-44%	730 nM	-77%	-19%	1%	-8%	-82%	-2%	91 nM	-1%	-22%	-10%	-9%	3%	-67%	-23%	960 nM	–
CN1CCc2c([nH]c3ccccc23)Cc2[nH]c3ccccc3c2CC1	0%	9%	-25%	-56%	79 nM	-95%	-21%	0%	0%	-95%	-13%	9.6 nM	-5%	-14%	-7%	-11%	-6%	-80%	-4%	180 nM	–
C[N+]12CCc3c([nH]c4ccccc34)C1c1[nH]c3ccccc3c1CC2 (configuration not stated)	6%	-3%	-3%	-20%	–	–	-4%	0%	–	–	-33%	–	-17%	-15%	3%	7%	–	–	-4%	–	Activity [19]: 11%; Activity [20]: -32%; Activity [21]: -22%; Decrease [22]: -64%; Activity [23]: 11%
